How the values were obtained:
Rattus norvegicus [1] = test: Hypocholesterolemic activity in Sprague-Dawley rat assessed as serum cholesterol level at 10 mg/kg/day, po administered via intubation measured on day 16 by Liebermann-Burchard reaction (reference value: 100%); format: functional
Rattus norvegicus [2] = test: Hypocholesterolemic activity in Sprague-Dawley rat assessed as serum cholesterol level at 10 mg/kg/day, po administered via intubation measured on day 10 by Liebermann-Burchard reaction (reference value: 100%); format: functional
Rattus norvegicus [3] = test: Hypocholesterolemic activity in Sprague-Dawley rat assessed as serum cholesterol level at 10 mg/kg/day, po administered via intubation measured on day 4 by Liebermann-Burchard reaction (reference value: 100%); format: functional
Rattus norvegicus [4] = test: Effect on kidney weight in rat at 10 mg/kg/day administered for 16 days measured 24 hrs after last drug dosage relative to total body weight (reference value: 0.96 +/- 0.08%); format: ADME, organism-based; conditions: in vivo
Rattus norvegicus [5] = test: Effect on liver weight in rat at 10 mg/kg/day administered for 16 days measured 24 hrs after last drug dosage relative to total body weight (reference value: 4.54 +/- 0.29%); format: ADME, organism-based; conditions: in vivo
[6] = Solubility of the compound in 1% CMC; format: physicochemical
Rattus norvegicus [7] = test: Effect on epididymis and vas deferens weight in rat at 10 mg/kg/day administered for 16 days measured 24 hrs after last drug dosage relative to total body weight (reference value: 0.24 +/- 0.07%); format: ADME, organism-based; conditions: in vivo
[8] = Toxicity in ip dosed CF1 mouse assessed as animal death; format: organism-based; conditions: in vivo
Summary of the method: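 Male CF1 mice given active propanones ip over 10 mg to 6 g/kg where solubility allowed; deaths recorded to estimate LD50.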

Rattus norvegicus [9] = test: Effect on vesicular gland weight in rat at 10 mg/kg/day administered for 16 days measured 24 hrs after last drug dosage relative to total body weight (reference value: 0.11 +/- 0.04%); format: ADME, organism-based; conditions: in vivo
Rattus norvegicus [10] = test: Uterotrophic activity in ovariectomized Sprague-Dawley rat assessed as uterine weight administered for 3 days (reference value: 100 +/- 27%); format: organism-based, Uterus; conditions: in vivo, 72 h
Rattus norvegicus [11] = test: Effect on testes weight in rat at 10 mg/kg/day administered for 16 days measured 24 hrs after last drug dosage relative to total body weight (reference value: 1.10 +/- 0.17%); format: ADME, organism-based, Testis; conditions: in vivo
Rattus norvegicus [12] = test: Effect on protein content in rat liver at 10 mg/kg/day administered for 16 days (reference value: 100 +/- 6%); format: ADME, organism-based; conditions: in vivo, 384 h
Rattus norvegicus [13] = test: Effect on RNA content in rat liver at 10 mg/kg/day administered for 16 days (reference value: 100 +/- 8%); format: ADME, organism-based; conditions: in vivo, 384 h
Rattus norvegicus [14] = test: Effect on heart weight in rat at 10 mg/kg/day administered for 16 days measured 24 hrs after last drug dosage relative to total body weight (reference value: 0.43 +/- 0.10%); format: ADME, organism-based; conditions: in vivo
Mus musculus [15] = test: Antifertility activity in CF1 mouse assessed as proportion of pregnant animals at 50 mg/kg/day, ip (reference value: 100%); format: ADME, organism-based; parameters: route intraperitoneal; conditions: in vivo
Rattus norvegicus [16] = test: Hypocholesterolemic activity in rat assessed as serum triglyceride level at 10 mg/kg/day administered for 8 days (reference value: 100 +/- 15%); format: functional
Summary of the method: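 Male Sprague-Dawley rats dosed orally at 10 mg/kg/day in 1% CMC. Serum triglycerides were measured with a stat pack kit after 8 days of dosing. Expressed as percent of vehicle control, N = 8; Student's t test.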

Rattus norvegicus [17] = test: Effect on lipid content in rat liver at 10 mg/kg/day administered for 16 days (reference value: 100 +/- 16%); format: ADME, organism-based; conditions: in vivo, 384 h
Rattus norvegicus [18] = test: Effect on DNA content in rat liver at 10 mg/kg/day administered for 16 days (reference value: 100 +/- 25%); format: ADME, organism-based; conditions: in vivo, 384 h
Mus musculus [19] = test: Antifertility activity in CF1 mouse assessed as proportion of reabsorption litter at 50 mg/kg/day, ip (reference value: 100 +/- 25%); format: ADME, organism-based; parameters: route intraperitoneal; conditions: in vivo
Mus musculus [20] = test: Antifertility activity in CF1 mouse assessed as proportion of fetus per litter at 50 mg/kg/day, ip (reference value: 100 +/- 25%); format: ADME, organism-based; parameters: route intraperitoneal; conditions: in vivo
Rattus norvegicus [21] = test: Effect on glycogen content in rat liver at 10 mg/kg/day administered for 16 days (reference value: 100 +/- 24%); format: ADME, organism-based; conditions: in vivo, 384 h
Mus musculus [22] = species: Mus musculus; test: Antifertility activity in CF1 mouse assessed as proportion of fetus per litter at 10 ug (reference value: 100 +/- 25%); format: ADME, organism-based; conditions: in vivo
Mus musculus [23] = species: Mus musculus; test: Antifertility activity in CF1 mouse assessed as proportion of reabsorption litter at 10 ug (reference value: 100 +/- 25%); format: ADME, organism-based; conditions: in vivo
Mus musculus [24] = species: Mus musculus; test: Antifertility activity in CF1 mouse assessed as proportion of pregnant animals at 10 ug (reference value: 100%); format: ADME, organism-based; conditions: in vivo

Row | Compound | Activity (Rattus norvegicus [1]) [%] | Activity (Rattus norvegicus [2]) [%] | Activity (Rattus norvegicus [3]) [%] | also measured
1 | O=C(CSc1ccccc1)CSc1ccccc1 | 79 | 101 | 96 | –
2 | COc1ccc(OCC(=O)COc2ccc(Cl)cc2)cc1 | 84 | 88 | 102 | –
3 | Cc1cccc(OCC(=O)COc2cccc(C)c2)c1 | 97 | 119 | 115 | –
4 | O=C(COc1cccc(Cl)c1)COc1cccc(Cl)c1 | 84 | 91 | 97 | –
5 | O=C(COc1ccc(Br)cc1)COc1ccc(Br)cc1 | 85 | 85 | 74 | –
6 | CCOc1ccc(OCC(=O)COc2ccc(OCC)cc2)cc1 | 85 | 96 | 77 | –
7 | Cc1ccc(OCC(=O)COc2ccc(Cl)cc2)cc1 | 75 | 84 | 108 | –
8 | CCc1ccc(OCC(=O)COc2ccc(CC)cc2)cc1 | 64 | 60 | 70 | Activity (Rattus norvegicus [4]): 0.87%; Activity (Rattus norvegicus [5]): 4.28%; solubility [6]: Insoluble; Activity (Rattus norvegicus [7]): 0.27%; LD50 [8]: > 3000 mg/kg; Activity (Rattus norvegicus [9]): 0.15%; Activity (Rattus norvegicus [10]): 62%; Activity (Rattus norvegicus [11]): 1.14%
9 | O=C(CS(=O)(=O)c1ccc(Cl)cc1)CS(=O)(=O)c1ccc(Cl)cc1 | 91 | 86 | 82 | –
10 | CCC(=O)c1ccc(OCC(=O)CCl)cc1 | 90 | 89 | 79 | –
11 | O=C(COc1ccccc1Cl)COc1ccccc1Cl | 70 | 69 | 69 | Activity (Rattus norvegicus [4]): 1.02%; Activity (Rattus norvegicus [5]): 4.66%; Activity (Rattus norvegicus [7]): 0.27%; Activity (Rattus norvegicus [9]): 0.23%; Activity (Rattus norvegicus [11]): 1.21%
12 | O=C(COc1ccc(F)cc1)COc1ccc(F)cc1 | 82 | 87 | 88 | –
13 | O=C(COc1ccc(Cl)cc1)COc1ccc(Cl)cc1 | 62 | 64 | 81 | Activity (Rattus norvegicus [4]): 0.86%; Activity (Rattus norvegicus [5]): 4.51%; Activity (Rattus norvegicus [12]): 91%; Activity (Rattus norvegicus [13]): 99%; Activity (Rattus norvegicus [14]): 0.39%; solubility [6]: Insoluble; Activity (Mus musculus [15]): 100%; Activity (Rattus norvegicus [16]): 108%; Activity (Rattus norvegicus [7]): 0.26%; Activity (Rattus norvegicus [17]): 101%; LD50 [8]: > 2000 mg/kg; Activity (Rattus norvegicus [18]): 78%; Activity (Mus musculus [19]): 30%; Activity (Rattus norvegicus [9]): 0.14%; Activity (Mus musculus [20]): 84%; Activity (Rattus norvegicus [10]): 48%; Activity (Rattus norvegicus [21]): 105%; Activity (Rattus norvegicus [11]): 1.23%
14 | COc1ccc(OCC(=O)COc2ccc(OC)cc2)cc1 | 60 | 51 | 76 | Activity (Rattus norvegicus [4]): 1.04%; Activity (Rattus norvegicus [5]): 4.73%; Activity (Rattus norvegicus [14]): 0.54%; Activity (Rattus norvegicus [7]): 0.22%; LD50 [8]: 6000 mg/kg; Activity (Rattus norvegicus [9]): 0.11%; Activity (Rattus norvegicus [10]): 70%; Activity (Rattus norvegicus [11]): 1.22%
15 | O=C(COCc1ccc(Cl)cc1)COCc1ccc(Cl)cc1 | 92 | 88 | 106 | –
16 | O=C(COc1ccccc1)COc1ccccc1 | 90 | 87 | 104 | –
17 | CC(C)(C)c1ccc(OCC(=O)COc2ccc(C(C)(C)C)cc2)cc1 | 83 | 95 | 87 | –

Row | Compound | Activity (Rattus norvegicus [1]) [%] | Activity (Rattus norvegicus [2]) [%] | Activity (Rattus norvegicus [3]) [%] | also measured
18 | CC(=O)C(O)(Cc1ccccc1)Cc1ccccc1 | 84 | 77 | 88 | –
19 | Cc1cc(Cl)c(OCC(=O)COc2cc(C)c(C)cc2Cl)cc1C | 58 | 65 | 79 | Activity (Rattus norvegicus [4]): 1.06%; Activity (Rattus norvegicus [5]): 4.8%; Activity (Rattus norvegicus [14]): 0.52%; solubility [6]: Insoluble; Activity (Rattus norvegicus [7]): 0.27%; LD50 [8]: > 2000 mg/kg; Activity (Rattus norvegicus [9]): 0.16%; Activity (Rattus norvegicus [10]): 56%; Activity (Rattus norvegicus [11]): 1.24%
20 | CC/C(=C(/CC)c1ccc(O)cc1)c1ccc(O)cc1 [DIETHYLSTILBESTROL] | – | – | – | Activity (Mus musculus [22]): 0%; Activity (Mus musculus [23]): 0%; Activity (Mus musculus [24]): 0%
21 | CCOC(=O)C(C)(C)Oc1ccc(Cl)cc1 [CLOFIBRATE] | 106 | 98 | 111 | –
22 | Cc1ccc(/C=C/C(=O)/C=C/c2ccc(C)cc2)cc1 | 96 | 83 | 94 | –
23 | Cc1cc(OCC(=O)COc2cc(C)c(Cl)c(C)c2)cc(C)c1Cl | 61 | 70 | 78 | Activity (Rattus norvegicus [4]): 1.02%; Activity (Rattus norvegicus [5]): 4.66%; solubility [6]: Insoluble; Activity (Rattus norvegicus [7]): 0.27%; LD50 [8]: > 6000 mg/kg; Activity (Rattus norvegicus [9]): 0.1%; Activity (Rattus norvegicus [10]): 83%; Activity (Rattus norvegicus [11]): 0.91%
24 | Cc1ccccc1OCC(=O)COc1ccccc1C | 90 | 92 | 90 | –
25 | O=C(COc1cc(Cl)c(Cl)cc1Cl)COc1cc(Cl)c(Cl)cc1Cl | 97 | 82 | 94 | –
26 | CC(Cc1ccccc1)C(=O)C(C)Cc1ccccc1 (centres undefined) | – | – | – | Activity (Mus musculus [15]): 0%; Activity (Mus musculus [19]): 0%; Activity (Mus musculus [20]): 0%
27 | O=C(CSc1ccc(Cl)cc1)CSc1ccc(Cl)cc1 | 66 | 73 | 70 | Activity (Rattus norvegicus [4]): 0.94%; Activity (Rattus norvegicus [5]): 4.53%; solubility [6]: Insoluble; Activity (Rattus norvegicus [7]): 0.25%; LD50 [8]: > 3000 mg/kg; Activity (Rattus norvegicus [9]): 0.12%; Activity (Rattus norvegicus [10]): 86%; Activity (Rattus norvegicus [11]): 1.13%
28 | Cc1ccc(OCC(=O)C(O)(Cc2ccccc2)Cc2ccccc2)cc1 | 70 | 72 | 80 | –
29 | COc1ccccc1OCC(=O)COc1ccccc1OC | 79 | 83 | 102 | –
30 | C#C[C@]1(O)CC[C@H]2[C@@H]3CCc4cc(O)ccc4[C@H]3CC[C@@]21C [ETHINYL ESTRADIOL] | – | – | – | Activity (Rattus norvegicus [10]): 231%
31 | CCCCCCCCCCCCCCCCOCC(=O)COCCCCCCCCCCCCCCCC | 91 | 89 | 88 | –
32 | Cc1ccc(CCC(=O)CCc2ccc(C)cc2)cc1 | 96 | 86 | 91 | –
33 | O=C(COc1ccc(I)cc1)COc1ccc(I)cc1 | 93 | 103 | 100 | –
34 | CCCc1ccc(OCC(=O)COc2ccc(CCC)cc2)cc1 | 78 | 88 | 94 | –

— ChEMBL document CHEMBL3272327, “Hypocholesterolemic activity of 1,3-bis(substituted phenoxy)-2-propanones” (J Med Chem, 1976)
